According to ChEMBL document CHEMBL3286302, “Design, synthesis and biological evaluation of small molecular polyphenols as entry inhibitors against H(5)N(1)” (Bioorg Med Chem Lett, 2014):
Calls of active or inactive are those of the source. The calls are words filed in the database; no cut-off is given here.

Legend:
[1] = Antiviral activity against Influenza A virus (A/Vietnam/1194/2004(H5N1)) infected in MDCK cells assessed as inhibition of viral replication after 2 to 3 days by crystal violet staining-based plaque reduction assay; format: functional, cell-based
[2] = Cytotoxicity against MDCK cells after 72 hrs by MTT assay; format: cell-based, Canis lupus familiaris; conditions: dog
How it was run: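 Uninfected MDCK cells were assayed by MTT. CC50 is the concentration causing 50% cell death. Values are the average of three separate experiments.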

[3] = Selectivity index, ratio of CC50 for MDCK cells to IC50 for Influenza A virus (A/Vietnam/1194/2004(H5N1)); format: functional
[4] = target: Neuraminidase (Influenza A virus) (UniProt B4URF0); assay: Inhibition of Influenza A virus H5N1 neuraminidase up to 20 ug/ml by fluorescence spectrophotometric analysis
[5] = cells; format: functional, Influenza A virus (A/Vietnam/1194/2004(H5N1)); conditions: Influenza A virus, MDCK, 2 h
[6] = cells; format: functional, Influenza A virus (A/Vietnam/1194/2004(H5N1)); conditions: Influenza A virus, MDCK, 2 h; remark: listed apart in the source
[7] = system: Influenza A virus; assay: Inhibition of Influenza A virus H5N1 hemagglutinin adsorption to chicken RBC at 100 ug/ml by two-fold dilution method
How it was run: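 Hemagglutination inhibition assay using H5 standard antigen and antiserum. Compounds were tested in serial 2-fold dilutions from 100 to 0.098 µg/ml.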

Chain of Neuraminidase (Influenza A virus) (B4URF0 as listed by the source): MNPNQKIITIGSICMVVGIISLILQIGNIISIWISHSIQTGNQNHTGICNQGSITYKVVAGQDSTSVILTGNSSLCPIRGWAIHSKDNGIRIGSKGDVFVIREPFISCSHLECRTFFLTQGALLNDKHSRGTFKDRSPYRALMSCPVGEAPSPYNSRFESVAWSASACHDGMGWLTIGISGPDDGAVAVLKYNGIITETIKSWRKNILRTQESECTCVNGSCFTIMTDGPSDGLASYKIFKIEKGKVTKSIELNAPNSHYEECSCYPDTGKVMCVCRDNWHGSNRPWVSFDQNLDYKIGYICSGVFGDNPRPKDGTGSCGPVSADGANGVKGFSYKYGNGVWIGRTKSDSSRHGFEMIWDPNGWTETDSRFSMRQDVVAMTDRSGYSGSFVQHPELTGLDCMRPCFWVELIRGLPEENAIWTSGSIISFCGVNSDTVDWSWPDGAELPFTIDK

| SMILES | IC50 [1] | CC50 at 72 h [2] | Ratio CC50/IC50 [3] | inhibition [4] | inhibition at 30 µM [5] | inhibition at 30 µM [6] | inhibition [7] |
| --- | --- | --- | --- | --- | --- | --- | --- |
| COC(=O)Cc1ccc(O)c(O)c1 | 19.5 µM | > 170 µM | >8.7 |  |  |  |  |
| COC(=O)c1ccc(OC)c(OC)c1 [VERATRIC ACID METHYL ESTER] |  | > 170 µM |  |  |  |  |  |
| COC(=O)c1ccc(O)c(O)c1 [METHYL PROTOCATECHUATE] | 18.3 µM | > 183 µM | >10.02 |  |  |  |  |
| COC(=O)[C@H](CC(C)C)NC(=O)Cc1ccc(O)c(O)c1 | 41.8 µM | > 183 µM | >4.38 |  |  |  |  |
| CC(C)OC(=O)c1ccc(O)c(O)c1 | 14.9 µM | > 159 µM | >10.65 | inactive | > 50% | 20% | inactive |
| COC(=O)Cc1ccc(OC)c(OC)c1 |  | > 159 µM |  |  |  |  |  |
| CC(C)OC(=O)CCc1ccc(O)c(O)c1 | 19.5 µM | > 198 µM | >10.16 |  |  |  |  |
| CCOC(=O)Cc1ccc(O)c(O)c1 | 16.9 µM | > 159 µM | >9.41 |  |  |  |  |
| CCOC(=O)CCc1ccc(O)c(O)c1 | 21.5 µM | > 216 µM | >10.08 |  |  |  |  |
| COC(=O)[C@H](Cc1ccccc1)NC(=O)c1ccc(O)c(O)c1 |  | > 106 µM |  |  |  |  |  |
| COC(=O)CCc1ccc(OC)c(OC)c1 |  | > 149 µM |  |  |  |  |  |
| COC(=O)[C@H](CC(C)C)NC(=O)c1ccc(O)c(O)c1 | 22.2 µM | > 119 µM | >5.33 | inactive | > 50% | 20% | inactive |
| CCOC(=O)c1ccc(O)c(O)c1 | 16.1 µM | > 170 µM | >10.55 |  |  |  |  |
| COC(=O)CCc1ccc(O)c(O)c1 | 23.8 µM | > 238 µM | >10.01 |  |  |  |  |
| NC12CC3CC(CC(C3)C1)C2 [AMANTADINE] | 10.8 µM | 219 µM | 20.27 |  |  |  |  |
| CC(=O)N[C@H]1[C@H]([C@H](O)[C@H](O)CO)OC(C(=O)O)=C[C@@H]1NC(=N)N [ZANAMIVIR] | 0.88 µM | > 100 µM | >113.64 |  |  |  |  |
| CC(C)OC(=O)Cc1ccc(O)c(O)c1 | 15.2 µM | > 149 µM | >9.77 |  |  |  |  |
| COC(=O)[C@H](Cc1ccccc1)NC(=O)Cc1ccc(O)c(O)c1 |  | > 170 µM |  |  |  |  |  |
| OCc1ccc(O)c(O)c1 | 1.78 µM | > 143 µM | >80.15 | inactive | 100% | 20% | inactive |
